Laboratory results from BindingDB's records for doi:10.1021/jm00343a011 (1982).

Columns and labels:
[1] = target: T1, Malate dehydrogenase, cytoplasmic (Sus scrofa, UniProt P11708); test: Ability to inhibit cytoplasmic malate dehydrogenase
T1 sequence (P11708 whole entry): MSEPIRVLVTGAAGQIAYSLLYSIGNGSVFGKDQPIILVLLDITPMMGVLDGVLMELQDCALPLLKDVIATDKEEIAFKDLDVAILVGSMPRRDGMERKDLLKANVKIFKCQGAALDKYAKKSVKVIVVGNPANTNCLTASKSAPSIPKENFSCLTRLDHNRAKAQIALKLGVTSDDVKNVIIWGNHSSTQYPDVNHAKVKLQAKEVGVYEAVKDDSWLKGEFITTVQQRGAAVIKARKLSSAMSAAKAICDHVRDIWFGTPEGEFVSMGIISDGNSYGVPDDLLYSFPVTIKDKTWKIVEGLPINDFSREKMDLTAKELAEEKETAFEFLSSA
How it was run: (§1)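 Pig heart enzyme (cytoplasmic or mitochondrial form), diluted in 0.05 M Tris pH 7.4 with 1% BSA to give 0.022–0.027 OD/min at 340 nm. Cuvette holds 0.05 M Tris pH 8.4, L-malate, NAD+ and Me2SO ± inhibitor. Equilibrated at 25 °C, then started with enzyme. Five inhibitor concentrations in triplicate; I50 from least-squares dose-response line.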

[2] = target: T2, Malate dehydrogenase, mitochondrial (Sus scrofa, UniProt P00346); test: Ability to inhibit mitochondrial malate dehydrogenase; how it was run: as §1
T2 sequence (P00346 whole entry): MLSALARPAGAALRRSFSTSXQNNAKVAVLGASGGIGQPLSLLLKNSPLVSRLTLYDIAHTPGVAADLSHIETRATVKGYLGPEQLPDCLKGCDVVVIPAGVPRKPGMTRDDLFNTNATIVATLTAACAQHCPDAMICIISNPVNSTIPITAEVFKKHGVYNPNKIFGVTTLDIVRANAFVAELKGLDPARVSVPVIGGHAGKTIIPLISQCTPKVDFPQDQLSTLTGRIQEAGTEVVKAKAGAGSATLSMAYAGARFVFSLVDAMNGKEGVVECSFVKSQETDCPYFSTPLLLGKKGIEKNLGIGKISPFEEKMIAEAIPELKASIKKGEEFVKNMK

| IC50 [1] [µM] | IC50 [2] [µM] | SMILES |
| --- | --- | --- |
| 1200 | 1910 | O=C(O)c1cnc2cc([N+](=O)[O-])ccc2c1O |
| 81.3 | 2.45 | O=C(O)c1cnc2cc(OCCOc3ccc(Oc4ccccc4)cc3)ccc2c1O |
| 72.4 | 2.19 | O=C(O)c1cnc2cc(OCCc3ccc4ccccc4c3)ccc2c1O |
|  | 39.8 | O=C(O)c1cnc2cc(OCc3ccc(F)cc3)ccc2c1O |
| 61.7 | 1.82 | O=C(O)c1cnc2cc(OCCc3ccc(Oc4ccccc4)cc3)ccc2c1O |
|  | 6.76 | O=C(O)c1cnc2cc(OCc3ccc(Br)cc3)ccc2c1O |
| 955 | 490 | O=C(O)c1cnc2cc(O)ccc2c1O |
| 603 | 741 | NC(=O)c1ccc2c(O)c(C(=O)O)cnc2c1 |
|  | 1.58 | O=C(O)c1cnc2cc(OCCOc3ccc4ccccc4c3)ccc2c1O |
| 30.9 | 1.48 | O=C(O)c1cnc2cc(OCc3ccc(Oc4ccccc4)cc3)ccc2c1O |
| 437 | 661 | CS(=O)(=O)c1ccc2c(O)c(C(=O)O)cnc2c1 |
| 3090 | 2140 | O=C(O)c1cnc2cc(S(=O)(=O)O)ccc2c1O |
| 912 | 912 | CC(=O)c1ccc2c(O)c(C(=O)O)cnc2c1 |
| 91.2 | 2.51 | O=C(O)c1cnc2cc(OCCc3ccc(Br)cc3)ccc2c1O |
|  | 5.13 | O=C(O)c1cnc2cc(OCCOc3ccc(Br)cc3)ccc2c1O |
| 692 | 955 | NS(=O)(=O)c1ccc2c(O)c(C(=O)O)cnc2c1 |
|  | 4.79 | O=C(O)c1cnc2cc(OCc3ccc(Cl)c(Cl)c3)ccc2c1O |
| 4680 | 3630 | O=C(O)c1cnc2cc(Cl)ccc2c1O |
|  | 60.3 | O=C(O)c1cnc2cc(OCCOc3ccccc3)ccc2c1O |
|  | 18.2 | O=C(O)c1cnc2cc(OCCOc3ccc(F)cc3)ccc2c1O |
| 11000 | 10500 | O=C(O)c1cnc2cc(F)ccc2c1O |
|  | 13.2 | O=C(O)c1cnc2cc(OCc3cccc4ccccc34)ccc2c1O |
|  | 14.8 | O=C(O)c1cnc2cc(OCCc3ccc(F)cc3)ccc2c1O |
|  | 4.79 | O=C(O)c1cnc2cc(OCc3c(Cl)c(Cl)c(Cl)c(Cl)c3Cl)ccc2c1O |
|  | 32.4 | O=C(O)c1cnc2cc(OCc3ccccc3)ccc2c1O |
|  | 4.07 | O=C(O)c1cnc2cc(OCc3ccc4ccccc4c3)ccc2c1O |
| 372 | 479 | CN(C)c1ccc2c(O)c(C(=O)O)cnc2c1 |
| 1290 | 1070 | O=C(O)c1ccc2c(O)c(C(=O)O)cnc2c1 |
| 155 | 38 | O=C(O)c1cnc2cc(OCCc3ccccc3)ccc2c1O |
